{"data": "Experimental data collected from several papers", "SIRT6": "NAD-dependent protein deacylase sirtuin-6 (SIRT6, Homo sapiens, UniProt Q8N6T7)", "PTAFR": "Platelet-activating factor receptor (PTAFR, Homo sapiens, UniProt P25105)", "Plasmepsin II": "Plasmepsin II (Plasmodium falciparum, UniProt P46925)", "CCR2": "C-C chemokine receptor type 2 (CCR2, Homo sapiens, UniProt P41597)", "HTR6": "5-hydroxytryptamine receptor 6 (HTR6, Homo sapiens, UniProt P50406)", "CCR5": "C-C chemokine receptor type 5 (CCR5, Homo sapiens, UniProt P51681)", "note": "Compare with care: the assays were run in different laboratories."}
{"SMILES": "CCCCCCCCCCCCNC(=S)NCCCC[C@H](NS(C)(=O)=O)C(=O)N[C@@H](C)C(=O)N[C@@H](CCCNC(=N)N)C(N)=O", "target": "SIRT6", "test": "enzyme activity, inhibitor", "setting": "10 µM", "inhibition [%]": 30}
{"SMILES": "O=C(NOCc1ccc(C(F)(F)F)cc1)c1ccc(-c2nn[nH]n2)cc1", "target": "SIRT6", "test": "enzyme activity, inhibitor, fluorescence", "setting": "100 µM", "inhibition [%]": 4.2}
{"SMILES": "CC/C(=N\\NC(=O)NCc1cccc(O)c1)c1ccc(O)c(C)c1O", "target": "ALK tyrosine kinase receptor (ALK, Homo sapiens, UniProt Q9UM73, L1196M)", "test": "enzyme activity, inhibitor", "setting": "0.1 µM", "inhibition [%]": 3}
{"SMILES": "O=C(c1ccc(F)cc1)N(Cc1ccccc1)C1CCCCC1", "target": "PTAFR", "test": "cell-free assay", "setting": "10 µM", "inhibition [%]": 6}
{"SMILES": "O=C(NCCNC(=O)c1n[nH]c(=O)c2ccccc12)c1cccc(CN2C(=O)CNC2=O)c1", "target": "Poly [ADP-ribose] polymerase 2 (PARP2, Homo sapiens, UniProt Q9UGN5)", "test": "enzyme activity, inhibitor", "setting": "0.5 µM", "inhibition [%]": "~50"}
{"SMILES": "CC(C)(C)c1ccc(CONC(=O)c2ccc(C(N)=O)cc2)cc1", "target": "SIRT6", "test": "enzyme activity, inhibitor, fluorescence", "setting": "100 µM", "inhibition [%]": 95.1}
{"SMILES": "OC(CCN1CCN(c2ccc(C(F)(F)F)cc2)CC1)c1csc2ccc(F)cc12 (stereo not drawn)", "target": "Plasmepsin II", "test": "enzyme activity, inhibitor", "setting": "5 µM", "inhibition [%]": 0}
{"SMILES": "O=C(Nc1ccc(S(=O)(=O)N2CCC(Cl)CC2)cc1)c1ccc([N+](=O)[O-])o1", "target": "PTAFR", "test": "ligand displacement, radioligand", "setting": "10 µM", "inhibition [%]": 39}
{"SMILES": "COc1cc2c3c(c1OCc1ccc(Br)cc1)-c1cc4c(cc1CC3N(C)CC2c1ccccc1)OCO4 (stereo not drawn)", "target": "5-hydroxytryptamine receptor 7 (HTR7, Homo sapiens, UniProt P34969)", "test": "ligand displacement, radioligand", "setting": "10 µM", "inhibition [%]": -22.6}
{"SMILES": "O=[N+]([O-])c1ccc(N2CCC(NCCC(O)c3csc4ccc(F)cc34)CC2)c(C(F)(F)F)c1 (stereo not drawn)", "target": "Plasmepsin II", "test": "enzyme activity, inhibitor", "setting": "5 µM", "inhibition [%]": 0}
{"SMILES": "CN(Cc1ccc(NC(=O)C2=Cc3cc(-c4ccc(OCCCF)cc4)ccc3CCC2)cc1)C1CCOCC1", "target": "CCR2", "test": "ligand displacement, radioligand", "setting": "1 µM, cell membranes", "inhibition [%]": 48}
{"SMILES": "Nc1ccc(-c2ccncc2)cc1NC(=O)N1CCCC1", "target": "HTR6", "test": "ligand displacement, radioligand", "setting": "10 µM", "inhibition [%]": 16}
{"SMILES": "Ic1cccc2cnccc12", "target": "Protein mono-ADP-ribosyltransferase PARP14 (PARP14, Homo sapiens, UniProt Q460N5)", "test": "enzyme activity, inhibitor", "setting": "10 µM", "inhibition [%]": 7}
{"SMILES": "COc1ccccc1CONC(=O)c1ccc(C(N)=O)cc1", "target": "SIRT6", "test": "enzyme activity, inhibitor, fluorescence", "setting": "100 µM", "inhibition [%]": 60.5}
{"SMILES": "CCN(Cc1ccccc1C(F)(F)F)C(=O)C1CCN(S(=O)(=O)c2ccc3[nH]ncc3c2)CC1", "target": "PTAFR", "test": "ligand displacement, radioligand", "setting": "10 µM", "inhibition [%]": 7}
{"SMILES": "C/C(=C\\C(=O)OCCCCCCCCC(=O)O)C[C@@H]1OC[C@H](C[C@@H]2O[C@H]2[C@@H](C)[C@H](C)O)[C@@H](O)[C@H]1O", "target": "CCR5", "test": "calcium signal, antagonist", "system": "U87/CD4/CCR5", "setting": "0.8 µM", "inhibition [%]": 52}
{"SMILES": "NC(=O)c1ccc(C(=O)NOCc2ccc(Sc3cccc(F)c3)c(C(F)(F)F)c2)cc1", "target": "SIRT6", "test": "enzyme activity, inhibitor, fluorescence", "setting": "100 µM", "inhibition [%]": 97.6}
{"SMILES": "CCN(CC)CCNC(=O)C1CCN(c2ccc3nnc(-c4cccc(C)c4)n3n2)CC1", "target": "Sodium channel protein type 5 subunit alpha (SCN5A, Homo sapiens, UniProt Q14524)", "test": "ion current, inhibitor, patch clamp", "system": "CHO", "setting": "10 µM", "inhibition [%]": 9.9}
{"SMILES": "NC(=O)c1ccc(C(=O)NOCc2ccc3sc4ccccc4c3c2)cc1", "target": "SIRT6", "test": "enzyme activity, inhibitor, fluorescence", "setting": "100 µM", "inhibition [%]": 96.2}
{"SMILES": "OCc1cc(C(O)CNCCCCCCOCCCCc2ccccc2)ccc1O (stereo not drawn)", "target": "CCR5", "test": "calcium signal, antagonist", "system": "U87/CD4/CCR5", "setting": "100 µM", "inhibition [%]": 60}
{"SMILES": "NC(=O)c1ccc(C(=O)NOCc2ccc(-n3cccn3)cc2)cc1", "target": "SIRT6", "test": "enzyme activity, inhibitor, fluorescence", "setting": "100 µM", "inhibition [%]": 91.8}
{"SMILES": "C=CCC1(/C=C(\\C)C=C)SC(=O)C(CC)=C1O (racemic)", "target": "Nicotinamide N-methyltransferase (NNMT, Homo sapiens, UniProt P40261)", "test": "enzyme activity, inhibitor", "setting": "10 µM", "inhibition [%]": "~35"}
{"SMILES": "CN(C)C1CCN(CC#Cc2nn(C3CCCC3)c3nc(NCc4ccccc4)ncc23)C1 (stereo not drawn)", "target": "Mitogen-activated protein kinase 13 (MAPK13, Homo sapiens, UniProt O15264)", "test": "enzyme activity, inhibitor, FRET", "setting": "0.1 µM", "inhibition [%]": 1}
{"SMILES": "N#Cc1cc(Cn2c(N3CCCC3)nc3ccccc32)ccc1F", "target": "HTR6", "test": "ligand displacement", "setting": "10 µM", "inhibition [%]": 6.5}
{"SMILES": "O=[N+]([O-])c1ccc(N2CCN(CCC(O)c3csc4ccc(F)cc34)CC2)c(C(F)(F)F)c1 (stereo not drawn)", "target": "Plasmepsin II", "test": "enzyme activity, inhibitor", "setting": "5 µM", "inhibition [%]": 13}
{"SMILES": "NCc1cccc(C(=O)NOCc2ccc(C(F)(F)F)cc2)c1", "target": "SIRT6", "test": "enzyme activity, inhibitor, fluorescence", "setting": "100 µM", "inhibition [%]": 72.2}
{"SMILES": "C1=CSC(=C2SC=CS2)S1", "target": "Ubiquitin carboxyl-terminal hydrolase 14 (USP14, Homo sapiens, UniProt P54578)", "test": "enzyme activity, inhibitor", "setting": "17 µM", "inhibition [%]": 54}
{"SMILES": "CN(Cc1ccc(NC(=O)C2=Cc3cc(-c4ccc(OCCCCCO)cc4)ccc3CCC2)cc1)C1CCOCC1", "target": "CCR2", "test": "ligand displacement, radioligand", "setting": "1 µM, cell membranes", "inhibition [%]": 53}
{"SMILES": "O=C(NO)c1ccc(C(=O)NOCc2ccc(C(F)(F)F)cc2)cc1", "target": "SIRT6", "test": "enzyme activity, inhibitor, fluorescence", "setting": "100 µM", "inhibition [%]": 93.3}
{"SMILES": "CCN(CC)c1ccc(C2Nc3ccc(C(=O)c4ccccc4)cc3NC3=C2C(=O)CC(C)(C)C3)cc1 (stereo not drawn)", "target": "HTR6", "test": "ligand displacement, radioligand", "setting": "10 µM", "inhibition [%]": 30}
